# Reference: ChEMBL document CHEMBL5316292 (J Med Chem, 2023)
# The source made the active and inactive calls. The calls are words filed in the database; no cut-off is given here.
# Legend:
# VCaP [1] = assay: Downregulation of PSA […] expression in human VCaP cells incubated for 24 hrs by qRT-PCR analysis; format: functional, cell-based; settings: dose 25-2500 nM
# In short: (§1)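 VCaP cells grown to 50% confluence, then treated with compound or DMSO (Methods state 16 h, legend states 24 h). Total RNA isolated, cDNA made from 1 µg RNA, SYBR Green qPCR run in triplicate. Expression by ΔΔCt, normalised to GAPDH. Three independent experiments, SEM.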
# [2] = molecular target: T1, Bromodomain-containing protein 3 (Homo sapiens, UniProt Q15059); assay: Binding affinity to human partial length BRD3 BD1 (P24 to E144 residues) expressed in bacterial expression system assessed as change in melting temperature at 50 uM at 20 to 85 degreeC by SYPRO orange staining based thermal shift assay
# In short: (§2)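 DSF thermal shift. 10 µM BD in 50 mM HEPES, 500 mM NaCl pH 7.5, with 50 µM compound or DMSO-matched control and 1:1000 Sypro Orange (ex 465/em 590 nm). Ramp 20–85 °C at 0.03 °C/s. Tm taken as the midpoint between fluorescence max and min. At least three independent experiments, SEM in °C.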
# Target sequence in this assay (Q15059 2-726 limits assumed): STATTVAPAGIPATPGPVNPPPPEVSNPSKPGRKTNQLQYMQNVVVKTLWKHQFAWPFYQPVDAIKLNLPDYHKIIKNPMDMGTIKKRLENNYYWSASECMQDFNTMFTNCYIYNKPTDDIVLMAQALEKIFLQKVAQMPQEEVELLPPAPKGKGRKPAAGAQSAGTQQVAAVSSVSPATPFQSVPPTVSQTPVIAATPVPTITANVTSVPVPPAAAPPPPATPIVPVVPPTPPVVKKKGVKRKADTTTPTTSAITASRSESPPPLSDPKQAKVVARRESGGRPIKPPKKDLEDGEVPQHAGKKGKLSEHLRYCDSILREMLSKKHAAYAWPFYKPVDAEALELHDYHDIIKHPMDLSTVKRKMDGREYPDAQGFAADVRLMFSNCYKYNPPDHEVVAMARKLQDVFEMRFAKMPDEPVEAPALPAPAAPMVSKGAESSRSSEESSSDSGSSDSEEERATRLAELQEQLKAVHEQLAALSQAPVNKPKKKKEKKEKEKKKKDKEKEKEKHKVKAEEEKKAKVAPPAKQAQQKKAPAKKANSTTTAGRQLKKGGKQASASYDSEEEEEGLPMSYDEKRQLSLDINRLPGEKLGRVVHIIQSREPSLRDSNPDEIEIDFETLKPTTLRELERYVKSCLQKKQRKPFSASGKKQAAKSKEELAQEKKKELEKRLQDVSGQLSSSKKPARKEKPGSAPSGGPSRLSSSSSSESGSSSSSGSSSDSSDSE
# [3] = molecular target: T1, Bromodomain-containing protein 3; assay: Induction of BRD3 degradation in human MDA-MB-231 cells assessed as decrease in BET half life at 10 uM incubated for 8 hrs in presence of cycloheximide by immunoblotting analysis; format: cell-based
# In short: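 MDA-MB-231 time-course. Cells given 50 µg/mL cycloheximide plus DMSO, or 50 µg/mL cycloheximide plus 10 µM compound. RIPA lysates immunoblotted for BRD2, BRD3 and BRD4 with GAPDH as control.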
# Target sequence in this assay (Q15059 2-726 limits assumed): as above
# [4] = molecular target: T2, Bromodomain-containing protein 4 (Homo sapiens, UniProt O60885); assay: Binding affinity to human partial length BRD4 BD2 (K333 to E460 residues) expressed in bacterial expression system using H4K5acIC8acK12acK16ac-biotinylated peptide as substrate preincubated for 30 mins followed by substrate addition by AlphaScreen assay
# VCaP [5] = assay: Downregulation of BRD4 mRNA levels in human VCaP cells at 25 to 2500 nM incubated for 24 hrs by qRT-PCR analysis; format: functional, cell-based; settings: dose 25-2500 nM; in short: as §1
# [6] = Cytotoxicity against HFF cells assessed as reduction in cell viability measured after 72 hrs by MTS assay; format: toxicity, cell-based; settings: human
# In short: (§3)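 MTS viability assay run in triplicate wells. Serial dilutions in DMSO were given, with DMSO as negative control and doxorubicin as positive control, and incubated 72 h. MTS reagent was added for 2 h and absorbance read at 490 nm. % cytotoxicity = (A_medium − A_treatment)/A_medium × 100. EC50 ± SD was taken from dose-response curves of at least three independent experiments.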
# [7] = molecular target: Bromodomain-containing protein 2 (Homo sapiens, UniProt P25440); assay: Induction of BRD2 degradation in human PC-3 cells incubated for 16 hrs by immunoblotting analysis; format: cell-based
# In short: (§4)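 MDA-MB-231 or PC-3 cells at 50% confluence in DMEM/10% FBS/pen-strep, treated 16 h with doses falling tenfold from 10 µM to 1 nM. RIPA lysates immunoblotted for BRD2, BRD3 and BRD4 with GAPDH as control. DC50 derived from band densitometry. SEM, n = 2.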
# [8] = molecular target: T2, Bromodomain-containing protein 4; assay: Induction of BRD4 degradation in human MDA-MB-231 cells incubated for 16 hrs by immunoblotting analysis; format: cell-based; in short: as §4
# [9] = molecular target: T1, Bromodomain-containing protein 3; assay: Binding affinity to human partial length BRD3 BD2 (G306 to P416 residues) expressed in bacterial expression system assessed as change in melting temperature at 50 uM at 20 to 85 degreeC by SYPRO orange staining based thermal shift assay; in short: as §2
# Target sequence in this assay (Q15059 2-726 limits assumed): as above
# [10] = molecular target: T2, Bromodomain-containing protein 4; assay: Binding affinity to human partial length BRD4 BD1 (N44 to E168 residues) expressed in bacterial expression system using H4K5acIC8acK12acK16ac-biotinylated peptide as substrate preincubated for 30 mins followed by substrate addition by AlphaScreen assay
# [11] = molecular target: T3, Bromodomain testis-specific protein (Homo sapiens, UniProt Q58F21); assay: Binding affinity to human partial length BRDT BD2 (K250 to E382 residues) expressed in bacterial expression system using H4K5acIC8acK12acK16ac-biotinylated peptide as substrate preincubated for 30 mins followed by substrate addition by AlphaScreen assay
# In short: (§5)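 AlphaScreen. Biotinylated H4K5acK8acK12acK16ac peptide added at equal concentration to protein for 30 min. Donor and acceptor beads (25 µg/mL each) added, ≥1 h in the dark. Triplicate, curve-fitted, SEM.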
# VCaP [12] = assay: Downregulation of BRD2 mRNA levels in human VCaP cells at 25 to 2500 nM incubated for 24 hrs by qRT-PCR analysis; format: functional, cell-based; settings: dose 25-2500 nM; in short: as §1
# VCaP [13] = assay: Downregulation of AR […] expression in human VCaP cells incubated for 24 hrs by qRT-PCR analysis; format: functional, cell-based; settings: dose 25-2500 nM; in short: as §1
# LNCaP = assay: Antiproliferative activity against androgen-sensitive human LNCaP cells assessed as reduction in cell viability measured after 72 hrs by MTS assay; format: functional, cell-based; in short: as §3
# [14] = molecular target: T1, Bromodomain-containing protein 3; assay: Induction of BRD3 degradation in human MDA-MB-231 cells at 0.025 to 2.5 uM incubated for 24 hrs by qRT-PCR analysis; format: cell-based; settings: dose 0.025-2.5 µM
# In short: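 MDA-MB-231 cells treated for 24 h at doses rising tenfold from 25 nM to 2.5 µM. Gene expression measured by qRT-PCR. SEM, n = 3.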
# Target sequence in this assay (Q15059 2-726 limits assumed): as above
# [15] = molecular target: T2, Bromodomain-containing protein 4; settings: dose 50.0 µM
# [16] = molecular target: T1, Bromodomain-containing protein 3; assay: Binding affinity to 6His-tagged BRD3-BD1 (unknown origin) by MST assay
# In short: (§6)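 His6-tagged BD (80 nM) after size-exclusion, labelled 1:1 with 10 nM Red-tris-NTA in PBST (0.05% Tween-20) for 30 min at room temperature, then centrifuged. Mixed with an equal volume of serially diluted compound. Thermophoresis read at 40% LED/MST power. Triplicate data curve-fitted, error as SEM.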
# Target sequence in this assay (Q15059 whole entry, the tested form may be a part): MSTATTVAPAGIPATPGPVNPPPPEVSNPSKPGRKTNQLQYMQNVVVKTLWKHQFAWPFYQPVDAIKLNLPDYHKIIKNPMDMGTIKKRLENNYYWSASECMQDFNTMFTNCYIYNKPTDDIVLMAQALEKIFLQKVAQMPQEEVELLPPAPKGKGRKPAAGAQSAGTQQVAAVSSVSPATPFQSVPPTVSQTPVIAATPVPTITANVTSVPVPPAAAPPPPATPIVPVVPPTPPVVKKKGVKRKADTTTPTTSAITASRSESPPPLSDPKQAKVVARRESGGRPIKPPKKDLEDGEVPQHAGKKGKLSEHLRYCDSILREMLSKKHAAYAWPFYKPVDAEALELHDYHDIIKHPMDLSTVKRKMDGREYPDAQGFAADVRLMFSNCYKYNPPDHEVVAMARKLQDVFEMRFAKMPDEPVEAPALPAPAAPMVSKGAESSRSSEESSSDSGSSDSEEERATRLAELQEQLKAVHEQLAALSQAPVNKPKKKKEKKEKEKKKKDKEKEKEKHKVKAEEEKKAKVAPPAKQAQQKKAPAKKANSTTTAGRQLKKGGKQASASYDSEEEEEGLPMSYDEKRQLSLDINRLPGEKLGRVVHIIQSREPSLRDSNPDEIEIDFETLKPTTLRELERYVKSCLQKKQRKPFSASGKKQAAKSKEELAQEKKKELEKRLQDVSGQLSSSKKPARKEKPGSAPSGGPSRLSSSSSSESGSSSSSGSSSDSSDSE
# [17] = molecular target: T2, Bromodomain-containing protein 4; assay: Induction of BRD4 degradation in human MDA-MB-231 cells at 10 uM incubated for 8 hrs in presence of MG132 by immunoblotting analysis; format: cell-based
# [18] = molecular target: T1, Bromodomain-containing protein 3; assay: Induction of BRD3 degradation in human PC-3 cells incubated for 16 hrs by immunoblotting analysis; format: cell-based; in short: as §4
# [19] = molecular target: T1, Bromodomain-containing protein 3; assay: Binding affinity to 6His-tagged BRD3-BD2 (unknown origin) by MST assay; in short: as §6
# Target sequence in this assay (Q15059 whole entry, the tested form may be a part): as above
# VCaP [20] = assay: Antiproliferative activity against AR-positive human VCaP cells assessed as reduction in cell viability measured after 72 hrs by MTS assay; format: functional, cell-based
# In short: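 VCaP cells in 96-well plates, compound serially diluted in DMSO and run in triplicate wells for 72 h. MTS reagent added for 2 h, absorbance read at 490 nm. % cytotoxicity = (A_medium − A_treatment)/A_medium × 100. EC50 and SD taken from dose-response curves, at least three independent experiments.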
# [21] = molecular target: T2, Bromodomain-containing protein 4; assay: Induction of BRD4 degradation in human PC-3 cells incubated for 16 hrs by immunoblotting analysis; format: cell-based; in short: as §4
# [22] = molecular target: T3, Bromodomain testis-specific protein; assay: Binding affinity to human partial length BRDT BD1 (N21 to E137 residues) expressed in bacterial expression system using H4K5acIC8acK12acK16ac-biotinylated peptide as substrate preincubated for 30 mins followed by substrate addition by AlphaScreen assay; in short: as §5
# Bromodomain-containing protein 2, sequence (P25440 whole entry): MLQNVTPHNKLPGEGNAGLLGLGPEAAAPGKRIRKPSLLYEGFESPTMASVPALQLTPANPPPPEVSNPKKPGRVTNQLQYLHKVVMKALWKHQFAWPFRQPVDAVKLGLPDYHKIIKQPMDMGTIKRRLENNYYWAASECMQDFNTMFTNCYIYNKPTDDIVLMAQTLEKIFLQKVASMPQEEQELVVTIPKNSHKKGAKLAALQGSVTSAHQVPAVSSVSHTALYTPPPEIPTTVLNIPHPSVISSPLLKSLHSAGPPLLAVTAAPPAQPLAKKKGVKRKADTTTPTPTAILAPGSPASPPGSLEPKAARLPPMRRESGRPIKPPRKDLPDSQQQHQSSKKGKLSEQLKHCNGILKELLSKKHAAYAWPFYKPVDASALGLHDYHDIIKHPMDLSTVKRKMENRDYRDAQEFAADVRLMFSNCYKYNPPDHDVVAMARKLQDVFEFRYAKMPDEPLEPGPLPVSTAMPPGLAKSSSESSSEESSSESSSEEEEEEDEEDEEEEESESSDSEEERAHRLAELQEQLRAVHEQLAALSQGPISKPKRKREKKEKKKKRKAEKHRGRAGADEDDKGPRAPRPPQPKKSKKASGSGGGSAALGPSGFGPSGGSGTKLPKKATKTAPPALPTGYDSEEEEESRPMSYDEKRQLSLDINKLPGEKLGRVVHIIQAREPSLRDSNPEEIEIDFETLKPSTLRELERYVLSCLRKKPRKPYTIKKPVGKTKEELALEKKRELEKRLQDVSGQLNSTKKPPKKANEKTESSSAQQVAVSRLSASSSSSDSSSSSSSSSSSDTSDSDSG
structure (smiles),measurement,setting,value
CC(=O)OC[C@]12CC[C@H]3[C@@H](C[C@H]4O[C@]45CC=CC(=O)[C@]35C)[C@]1(O)CC[C@@]2(O)[C@@](C)(O)[C@H]1CC(C)=C(C)C(=O)O1,Activity,VCaP [1],Dose-Dependent Effect
same,ΔTm,[2],12.5 °C
same,Activity,[3],Active
same,IC50,[4],142 nM
same,Activity,VCaP [5],inactive
same,EC50 at 72 h,[6],> 2000 nM
same,DC50,[7],> 10000 nM
same,Activity,[8],Dose-Dependent Effect
same,DC50,[8],41.6 nM
same,ΔTm,[9],7.45 °C
same,IC50,[10],17.9 nM
same,IC50,[11],119 nM
same,Activity,VCaP [12],inactive
same,Activity,VCaP [13],Dose-Dependent Effect
same,EC50,LNCaP,21.6 nM
same,Activity,[14],inactive
same,ΔTm,[15],7.33 °C
same,Kd,[16],14.1 nM
same,Activity,[17],inactive
same,Activity,[18],Dose-Dependent Effect
same,DC50,[18],7290 nM
same,Kd,[19],149 nM
same,EC50,VCaP [20],30.5 nM
same,Activity,[21],Dose-Dependent Effect
same,DC50,[21],56.7 nM
same,IC50,[22],403 nM
